For one data set, the target named is mu-delta heteromer (Homo sapiens, UniProt P35372+P41143). Kind of data set: immunocytochemical trafficking. The data set is classed as cell-based. The settings on record: ligand 1 μM, 30 minutes at 37°C, HEK-293 cells with FL-mu and HA-delta.
The target of a further data set is mu opioid receptors (Homo sapiens, UniProt P35372). It counts as cell-based. As to conditions: mu HEK-293 cells. The method in brief:
(§1)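 Calcium release measured in HEK-293 cells stably expressing mu, or both mu and delta, opioid receptors. The dual-transfected cells came from an outside lab, and cDNA for the chimeric Gα subunit Δ6-Gαqi4-myr was used. Signal was read as fluorescence in relative fluorescence units, giving EC50 and ΔRFU. Where a mu agonist and a delta antagonist were combined, they were co-administered at equimolar levels rather than given as a pretreatment.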

The conditions of data set [1]: cited from earlier work.
The conditions of data set [2]: cited from earlier work. This is another data set of the same source.
In data set [3] the target is mu/delta opioid receptors (Homo sapiens, UniProt P35372+P41143). It counts as cell-based. The settings on record: mu/delta HEK-293 cells. The method in brief: as §1
Sequence of mu/delta opioid receptors (P35372 whole entry): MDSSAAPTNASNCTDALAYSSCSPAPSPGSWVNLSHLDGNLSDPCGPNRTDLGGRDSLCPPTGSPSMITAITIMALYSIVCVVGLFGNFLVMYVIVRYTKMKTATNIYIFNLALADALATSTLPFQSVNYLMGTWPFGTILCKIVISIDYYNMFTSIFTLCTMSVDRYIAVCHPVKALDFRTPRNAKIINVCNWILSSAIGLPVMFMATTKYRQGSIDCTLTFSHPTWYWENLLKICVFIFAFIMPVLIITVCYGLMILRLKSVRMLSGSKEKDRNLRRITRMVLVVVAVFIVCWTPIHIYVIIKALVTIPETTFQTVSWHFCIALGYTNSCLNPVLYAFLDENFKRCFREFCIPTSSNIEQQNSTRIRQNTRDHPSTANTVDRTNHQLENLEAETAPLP
Sequence of mu/delta opioid receptors (P41143 whole entry): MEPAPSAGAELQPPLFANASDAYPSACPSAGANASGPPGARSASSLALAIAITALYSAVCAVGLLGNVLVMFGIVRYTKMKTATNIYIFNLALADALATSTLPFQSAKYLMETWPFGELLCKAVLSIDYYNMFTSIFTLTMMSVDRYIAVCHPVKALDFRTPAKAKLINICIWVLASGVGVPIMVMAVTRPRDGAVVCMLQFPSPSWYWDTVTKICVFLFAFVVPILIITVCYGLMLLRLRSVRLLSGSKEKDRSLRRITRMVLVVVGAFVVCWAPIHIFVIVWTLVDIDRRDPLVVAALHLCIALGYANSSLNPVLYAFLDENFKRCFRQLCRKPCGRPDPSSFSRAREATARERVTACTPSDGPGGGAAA

Molecules are shown by their SMILES.

A word on the EC50: it is the midpoint of the concentration-response curve.

Sequence of mu opioid receptors (P35372 whole entry): as the sequence (P35372 whole entry) above
Sequence of mu-delta heteromer (P35372 whole entry): as above
Sequence of mu-delta heteromer (P41143 whole entry): as the sequence (P41143 whole entry) above

As for `CN1CC[C@]23c4c5ccc(O)c4O[C@H]2[C@H](NC(=O)COCC(=O)NCCCCCCCNC(=O)COCC(=O)Nc2cccc4c6c([nH]c24)[C@@H]2Oc4c(O)ccc7c4[C@@]24CCN(CC2CC2)[C@@H](C7)[C@]4(O)C6)CC[C@@]3(O)[C@H]1C5` [MDAN-21], the “internalization of mu and delta cell-surface opioid receptors” value at mu-delta heteromer was “did not produce significant internalization”. The “calcium release ΔRFU” value was found to be 420 RFU on mu opioid receptors and 468 RFU in data set [3]. Also, the values for the EC50 (on mu opioid receptors (read-out: calcium release EC50); in data set [3] (read-out: calcium release EC50)) were 851 nM and 412 nM, respectively. Further, the place preference entry in data set [1] was “without tolerance, physical dependence, or place preference”. For the same compound, in data set [2], the antinociception entry is “potent antinociception”. In addition, in data set [2], the physical dependence entry was “without tolerance, physical dependence, or place preference”. The tolerance entry in data set [2] (mice) is “does not produce tolerance”.
